According to ChEMBL document CHEMBL2176870 (J Med Chem, 2012):
pIC50: −log10 of the molar value. Converted amounts (≈) assume the structure as drawn. Each block holds one compound with its values, some of them ahead of it.

Tests used:
Proteus mirabilis = assay: Antibacterial activity against Proteus mirabilis; format: functional
Escherichia coli [1] = assay: Antibacterial activity against Escherichia coli; format: functional
Moraxella catarrhalis = assay: Antibacterial activity against Moraxella catarrhalis; format: functional
Haemophilus influenzae = assay: Antibacterial activity against Haemophilus influenzae; format: functional
Neisseria meningitidis = assay: Antibacterial activity against Neisseria meningitidis; format: functional
Neisseria gonorrhoeae = assay: Antibacterial activity against Neisseria gonorrhoeae; format: functional
Staphylococcus aureus [2] = assay: Antibacterial activity against methicillin-resistant Staphylococcus aureus NRS385 infected in Swiss mouse; format: functional
How it was run: (§1)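 Murine lethal systemic infection by intraperitoneal MRSA challenge. A single subcutaneous dose was given 5 min after infection.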

Staphylococcus aureus [3] = assay: Antibacterial activity against methicillin-resistant Staphylococcus aureus NRS384 infected in Swiss mouse; format: functional; how it was run: as §1
Staphylococcus aureus [4] = assay: Antibacterial activity against methicillin-resistant Staphylococcus aureus NRS382 infected in Swiss mouse; format: functional; how it was run: as §1
[5] = system: Staphylococcus haemolyticus; assay: Antibacterial activity against methicillin-resistant Staphylococcus haemolyticus; format: functional
[6] = system: Staphylococcus epidermidis; assay: Antibacterial activity against methicillin-resistant Staphylococcus epidermidis; format: functional
Staphylococcus aureus [7] = assay: Antibacterial activity against methicillin-susceptible Staphylococcus aureus; format: functional
Staphylococcus aureus [8] = assay: Antibacterial activity against methicillin-resistant Staphylococcus aureus; format: functional
Staphylococcus aureus [9] = assay: Antibacterial activity against community acquired methicillin-resistant Staphylococcus aureus; format: functional
[10] = Cytotoxicity against human HepG2 cells; format: cell-based; conditions: read-out: ED50 (the source's name)
[11] = molecular target: T1, Enoyl-[acyl-carrier-protein] reductase [NADPH] FabI (Staphylococcus aureus, UniProt Q6GI75); assay: Inhibition of Staphylococcus aureus recombinant FabI using trans-2-octenoyl N-acetylcysteamine thioester as substrate preincubated for 60 mins
T1 sequence (Q6GI75 whole entry): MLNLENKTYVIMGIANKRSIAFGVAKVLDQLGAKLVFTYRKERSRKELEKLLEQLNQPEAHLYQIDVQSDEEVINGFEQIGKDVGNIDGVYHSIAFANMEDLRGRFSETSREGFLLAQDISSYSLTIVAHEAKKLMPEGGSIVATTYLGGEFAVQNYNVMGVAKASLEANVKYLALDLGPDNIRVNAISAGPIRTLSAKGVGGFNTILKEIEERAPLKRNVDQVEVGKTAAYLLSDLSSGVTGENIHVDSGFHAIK
How it was run: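 Recombinant S. aureus FabI (2 nM) in 50 mM ADA pH 6.5, 1 mM DTT, 0.006% Triton X-100, 50 mM NaCl. Preincubated 60 min at room temperature with 40 μM NADPH, 10 μM NADP+ and inhibitor in DMSO. Reaction started with 100 μM t-o-NAC. Inhibition versus untreated samples; IC50 by Langmuir fit.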

Streptococcus pneumoniae = assay: Antibacterial activity against Streptococcus pneumoniae D39 after 18 hrs by broth microdilution method; format: functional; conditions: D39, 18 h
How it was run: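 CLSI broth microdilution with 2-fold dilutions from 0.06 to 64 μg/mL. Cation-adjusted Mueller–Hinton broth with 2.5% lysed horse blood, inoculum 5 × 10^5 CFU/mL, grown at 35 °C for 18 h in 5% CO2. MIC is the lowest concentration showing no visible growth.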

Enterococcus faecalis = assay: Antibacterial activity against Enterococcus faecalis ATCC 29212 after 18 hrs by broth microdilution method; format: functional; conditions: ATCC 29212, 18 h
How it was run: (§2)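 CLSI broth microdilution with serial 2-fold dilutions from 0.06 to 64 μg/mL. Cation-adjusted Mueller–Hinton broth, inoculum 5 × 10^5 CFU/mL, incubated at 35 °C for 18 h. MIC taken as the lowest concentration with no visible growth.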

Escherichia coli [12] = assay: Antibacterial activity against Escherichia coli C7 after 18 hrs by broth microdilution method; format: functional; conditions: C7, 18 h
Staphylococcus aureus [13] = assay: Antibacterial activity against Staphylococcus aureus CIP54.146 after 18 hrs by broth microdilution method; format: functional; conditions: CIP54.146, 18 h; how it was run: as §2

MIC90 (Proteus mirabilis): 0.06 µg/mL | MIC90 (Escherichia coli [1]): ≥ 16 µg/mL | MIC90 (Moraxella catarrhalis): 0.03 µg/mL | MIC90 (Haemophilus influenzae): 0.03 µg/mL | MIC90 (Neisseria meningitidis): ≤ 0.008 µg/mL | MIC90 (Neisseria gonorrhoeae): 0.5 µg/mL
SMILES: C[C@H]1COc2c(N3CCN(C)CC3)c(F)cc3c(=O)c(C(=O)O)cn1c23.C[C@H]1COc2c(N3CCN(C)CC3)c(F)cc3c(=O)c(C(=O)O)cn1c23.O [LEVOFLOXACIN]

SMILES: CN[C@H](CC(C)C)C(=O)N[C@H]1C(=O)N[C@@H](CC(N)=O)C(=O)N[C@H]2C(=O)N[C@H]3C(=O)N[C@H](C(=O)N[C@H](C(=O)O)c4cc(O)cc(O)c4-c4cc3ccc4O)[C@H](O)c3ccc(c(Cl)c3)Oc3cc2cc(c3O[C@@H]2O[C@H](CO)[C@@H](O)[C@H](O)[C@H]2O[C@H]2C[C@](C)(N)[C@H](O)[C@H](C)O2)Oc2ccc(cc2Cl)[C@H]1O [VANCOMYCIN]
ED50 (Staphylococcus aureus [2]): 5 mg/kg | ED50 (Staphylococcus aureus [3]): 9.4 mg/kg | ED50 (Staphylococcus aureus [4]): 6 mg/kg

SMILES: CC(=O)NC[C@H]1CN(c2ccc(N3CCOCC3)c(F)c2)C(=O)O1 [LINEZOLID]
MIC90 [5]: 1 µg/mL (≈ 2.96 µM) | MIC90 [6]: 1 µg/mL (≈ 2.96 µM) | MIC90 (Staphylococcus aureus [7]): 2 µg/mL (≈ 5.93 µM) | MIC90 (Staphylococcus aureus [8]): ≥ 16 µg/mL | MIC90 (Staphylococcus aureus [9]): 2 µg/mL (≈ 5.93 µM)

pIC50 [11]: 7.32 | MIC (Streptococcus pneumoniae): 16 µg/mL (≈ 53.3 µM) | MIC (Enterococcus faecalis): > 32 µg/mL | MIC (Escherichia coli [12]): 4 µg/mL (≈ 13.3 µM) | MIC (Staphylococcus aureus [13]): 0.062 µg/mL (≈ 0.206 µM)
SMILES: CCc1ccc(Oc2ccc(C(=O)CCCO)cc2)c(O)c1
CC50 [10]: 16 µg/mL (≈ 53.3 µM)
